B1: tRNA (parent)
chain: GUUCCGUUGGCGUAAUGGUAACGCGUCUCCCUCCUAAGGAGAAGACUGCGGGUUCGAGUCCCGUACGGAACG

Our source for the yeast fitness values is the RNAGym collection of RNA variant scans (doi:10.1126/science.aae0568).

Variants at the floor of the assay were thinned out.

The variants in this data set derive from B1. Nature of the data set: yeast fitness relative to wild type (ratio to wild type); higher = fitter; tRNA-Arg(CCU), competitive growth, 37 C, YPD. The method, boiled down:
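A pool of Saccharomyces cerevisiae strains, each with a tRNA-Arg(CCU) gene variant at the native genomic locus, was competed in YPD at 37°C for 24 hours across six parallel replicates. The variants had been chemically synthesised at a 3% per-site mutation rate over 69 sites, and gene amplicons before and after competition were read by 100-nucleotide paired-end sequencing. Darwinian fitness relative to wild type rested on changes in genotype frequencies. Genotypes required ≥ 100 starting reads, and estimates < 0.5 were set to 0.5.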
In the case of C4G U8A G12A, the yeast fitness was 0.6.

In the case of C4G G10A C30G A43G, the yeast fitness was 0.659.

For C4G G9A G10C C29A G50U U59G A69U, the yeast fitness is at most 0.5.

Turning to C4G G18C C46G, the yeast fitness was at most 0.5.

For C4G U16G C30U C34A U53G U59C A70C, the yeast fitness is at most 0.5.

Take C4G G56C: the yeast fitness amounted to 0.699.

Turning to C4G U19A C46U A70U, the yeast fitness was at most 0.5.

For C4G G41C C46A, the yeast fitness was found to be 0.709.

In the case of C4G U7A G9A C11U C55U, the yeast fitness is at most 0.5.

As to C4G G10A C27G A45U C49G C55A, the yeast fitness stood at 0.617.

As for C4G G17A A57G, the yeast fitness is at most 0.5.

With C4G G12U A14C C49U A65U, the yeast fitness was at most 0.5.

Regarding C4G U7A U59A, the yeast fitness was found to be 0.621.

C4G G48C G67C: the yeast fitness turned out to be 0.542.

With C4G G9C G10A C24U, the yeast fitness was at most 0.5.

Turning to C4G U16C C31U A36G, the yeast fitness is at most 0.5.

C4G C49U U54G: the yeast fitness was at most 0.5.

On to C4G U7A G10C A20C, for which the yeast fitness is at most 0.5.

On to C4G U7A G10C A20C G67U, for which the yeast fitness worked out at 0.527.

C4G G9C C22A G68U: the yeast fitness is at most 0.5.

C4G G9C G41A C61U: the yeast fitness was at most 0.5.

For C4G G23C C60G, the yeast fitness was at most 0.5.

For C4G U13A A43G C46G, the yeast fitness was at most 0.5.

Consider C4G C34A U54C, for which the yeast fitness was 0.54.

C4G U7A U19C A20C U53C: the yeast fitness is at most 0.5.

In the case of C4G G17A A36G C46U, the yeast fitness was at most 0.5.

C4G G6A G23A A43G A69U A70G: the yeast fitness was at most 0.5.

C4G G17A C29U C66U: the yeast fitness was at most 0.5.

As to C4G G10A A69U, the yeast fitness was determined as 0.625.

Turning to C4G U8A G12A G48A A69C A70U, the yeast fitness turned out to be 0.561.

As for C4G G17C C33G, the yeast fitness is at most 0.5.

Consider C4G G9C G38C G68A, for which the yeast fitness is at most 0.5.

Turning to C4G U26G G39C G48A, the yeast fitness was determined as 0.611.

As to C4G C33G U35C U59A A69U, the yeast fitness is at most 0.5.

As for C4G G41A C66U, the yeast fitness was determined as 0.525.

On to C4G G18A C30U, for which the yeast fitness was 0.57.

For the variant C4G G9C C33G, the yeast fitness is 0.674.

As for C4G G67A A69C, the yeast fitness was at most 0.5.

C4G G9C C33G C66U: the yeast fitness is 0.72.

With C4G G63C, the yeast fitness came out at 0.622.

In the case of C4G G10A C22G C55A, the yeast fitness was found to be 0.555.

On to C4G U7G U13G A20U C31A C34G A42C, for which the yeast fitness was at most 0.5.

With C4G U7C G41A A42C G50C A70G, the yeast fitness is at most 0.5.

Regarding C4G C34G A40G, the yeast fitness came to 0.57.

With C4G U7G G12C A20U C34A G41C A45C U47A C55A, the yeast fitness was at most 0.5.

On to C4G U16G, for which the yeast fitness was 0.831.

For C4G C34A C66U, the yeast fitness was at most 0.5.

Consider C4G G10C C46A G68C, for which the yeast fitness is at most 0.5.

As for C4G U7A G10C A20C C46G, the yeast fitness was at most 0.5.

In the case of C4G U8C C49A, the yeast fitness is at most 0.5.

As to C4G C66U, the yeast fitness is 0.836.

As to C4G C66G, the yeast fitness came out at 0.671.

C4G C49A G56C C61U: the yeast fitness was 0.609.

Take C4G G9A G10C C29A G50U U59G: the yeast fitness was 0.599.

C4G C34G A65G: the yeast fitness is at most 0.5.

With C4G G10A G41C C62G, the yeast fitness worked out at 0.572.

With C4G U28C G56U U59A, the yeast fitness was found to be 0.606.

C4G G9C C22A C62A C66G: the yeast fitness was at most 0.5.

C4G G6A C46U A69C: the yeast fitness was 0.536.

Take C4G C55U G63A G68C: the yeast fitness was at most 0.5.

With C4G G6C U8G G17A G23A C46G C60A, the yeast fitness was 0.567.

Take C4G G9A G50C G67A: the yeast fitness is at most 0.5.

For the variant C4G G9C C33G C61U A70G, the yeast fitness is at most 0.5.

As to C4G G12A C49U C60A C61A, the yeast fitness was at most 0.5.

With C4G U8A G18C U32A U47C U54C, the yeast fitness was at most 0.5.

As for C4G C34U G67A A69U, the yeast fitness was at most 0.5.

For the variant C4G G18C G68C, the yeast fitness came out at 0.636.

On to C4G U7G A65G, for which the yeast fitness amounted to 0.622.

For C4G G10C C11G A37U A43G, the yeast fitness is at most 0.5.

Consider C4G U7C C27A A43U U59G, for which the yeast fitness is at most 0.5.

As to C4G U16C G44A G48A G50C, the yeast fitness turned out to be 0.511.

For the variant C4G U7G, the yeast fitness was determined as 0.642.

With C4G G17A C66U, the yeast fitness turned out to be 0.596.

On to C4G G18C A57U, for which the yeast fitness was at most 0.5.

With C4G G12A C66G, the yeast fitness is 0.503.

In the case of C4G C49G G67A, the yeast fitness is at most 0.5.

Take C4G G6C A40U A45G C55A: the yeast fitness is at most 0.5.

With C4G G25A C60G C62G, the yeast fitness was 0.57.

Take C4G C34U C49A: the yeast fitness was determined as 0.61.

Regarding C4G G6C C30A, the yeast fitness was at most 0.5.

Take C4G C34G A42U C61U C66U: the yeast fitness was at most 0.5.

In the case of C4G G10C C11G A37U A43G A69G, the yeast fitness is at most 0.5.

C4G U13C G39C: the yeast fitness is at most 0.5.
